In ChEMBL document CHEMBL1123827, “Alpha 2-adrenergic agonists/antagonists: the synthesis and structure-activity relationships of a series of indolin-2-yl and tetrahydroquinolin-2-yl imidazolines” (J Med Chem, 1987):

Key:
[1] = target: T1, Adrenergic receptor alpha-2 (Rattus norvegicus, UniProt P22086+P19328+P22909); assay: Binding affinity against alpha-2 adrenergic receptor was determined by the displacement of [3H]clonidine from rat brain cortical membranes; type: cell membranes, Membrane
T1 sequence (P22086 whole entry): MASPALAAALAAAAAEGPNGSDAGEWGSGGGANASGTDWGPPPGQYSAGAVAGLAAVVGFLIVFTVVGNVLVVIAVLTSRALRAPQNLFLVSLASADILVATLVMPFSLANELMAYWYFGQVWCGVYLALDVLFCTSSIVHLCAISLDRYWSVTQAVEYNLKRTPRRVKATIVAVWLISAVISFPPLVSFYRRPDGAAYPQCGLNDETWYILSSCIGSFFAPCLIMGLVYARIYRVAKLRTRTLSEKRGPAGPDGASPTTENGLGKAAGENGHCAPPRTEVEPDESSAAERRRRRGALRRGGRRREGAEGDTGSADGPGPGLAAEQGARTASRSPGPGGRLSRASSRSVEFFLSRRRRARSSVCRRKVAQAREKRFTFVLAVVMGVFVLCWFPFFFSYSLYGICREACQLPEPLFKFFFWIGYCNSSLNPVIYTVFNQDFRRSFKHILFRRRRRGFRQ
T1 sequence (P19328 whole entry): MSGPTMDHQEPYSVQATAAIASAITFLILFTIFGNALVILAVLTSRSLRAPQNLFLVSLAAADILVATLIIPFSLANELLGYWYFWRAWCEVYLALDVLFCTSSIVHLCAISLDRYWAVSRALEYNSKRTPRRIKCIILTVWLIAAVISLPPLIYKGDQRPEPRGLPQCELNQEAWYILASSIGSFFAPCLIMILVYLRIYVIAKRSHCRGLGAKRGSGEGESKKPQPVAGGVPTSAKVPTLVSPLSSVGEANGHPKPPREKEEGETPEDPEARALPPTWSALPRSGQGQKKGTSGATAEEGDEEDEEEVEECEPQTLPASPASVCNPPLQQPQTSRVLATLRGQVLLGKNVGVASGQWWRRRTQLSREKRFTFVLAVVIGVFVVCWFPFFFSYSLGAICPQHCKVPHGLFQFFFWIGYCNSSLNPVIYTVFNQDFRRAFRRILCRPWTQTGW
T1 sequence (P22909 whole entry): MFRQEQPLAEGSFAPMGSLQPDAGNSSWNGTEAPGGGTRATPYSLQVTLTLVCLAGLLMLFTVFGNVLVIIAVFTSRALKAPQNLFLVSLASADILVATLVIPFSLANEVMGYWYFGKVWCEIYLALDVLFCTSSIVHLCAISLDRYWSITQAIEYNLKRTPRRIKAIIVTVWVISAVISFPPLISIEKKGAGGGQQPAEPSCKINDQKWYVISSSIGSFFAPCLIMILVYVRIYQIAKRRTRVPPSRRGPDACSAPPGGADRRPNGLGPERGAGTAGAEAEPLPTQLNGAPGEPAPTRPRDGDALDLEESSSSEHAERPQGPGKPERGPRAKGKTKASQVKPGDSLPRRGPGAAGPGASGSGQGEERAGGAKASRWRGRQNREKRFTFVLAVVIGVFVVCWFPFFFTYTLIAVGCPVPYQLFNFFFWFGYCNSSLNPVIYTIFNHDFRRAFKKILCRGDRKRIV

[2] = target: T1, Adrenergic receptor alpha-2; assay: Alpha-2 adrenergic receptor antagonistic activity in rat vas deferens vs clonidin; type: functional, tissue-based
Outline: (§1)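 Vasa deferentia from Sprague-Dawley rats (180–250 g) mounted between platinum ring electrodes at 1 g resting tension in oxygenated Krebs at 37 °C. Single-pulse electrical stimulation (1 ms, 0.15 Hz, lowest voltage giving maximal contraction).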

[3] = target: T1, Adrenergic receptor alpha-2; assay: Alpha-2 adrenergic receptor agonistic activity in rat vas deferens.
[4] = target: T1, Adrenergic receptor alpha-2; assay: The compound was evaluated for the alpha-2 adrenergic receptor antagonistic activity in rat vas deferens vs clonidin; type: functional, tissue-based; outline: as §1
Mus musculus = assay: Antagonistic activity against clonidine-induced antinociception in mouse after po administration; type: functional
Outline: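 Swiss Webster mice (18–24 g), 10 per treatment. Test compound was given orally in 0.9% NaCl at 10 mL/kg. […] Mice were observed 5–10 min after PPQ, and those writhing at least 3 times were counted as percent reversal.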

[5] = target: T1, Adrenergic receptor alpha-2; assay: Alpha-2 adrenergic receptor antagonistic activity in rat vas deferens vs clonidine; type: functional, tissue-based
[6] = target: T2, Adrenergic receptor alpha-2 (Rattus norvegicus) (UniProt P22086+P19328+P22909); assay: The compound was evaluated for the alpha-2 adrenergic receptor antagonistic activity in rat vas deferens vs clonidine; i = the compound contracted the tissue at 100 nM; type: functional, tissue-based; conditions: filed as agonist; outline: as §1
[7] = target: T3, Adrenergic receptor alpha-1 (Rattus norvegicus, UniProt P15823+P23944+P43140); assay: The compound was evaluated for the alpha-1 adrenergic receptor antagonistic activity in rat vas deferens vs methoxamine alpha-1 adrenoceptor antagonism; type: functional, tissue-based
T3 sequence (P15823 whole entry): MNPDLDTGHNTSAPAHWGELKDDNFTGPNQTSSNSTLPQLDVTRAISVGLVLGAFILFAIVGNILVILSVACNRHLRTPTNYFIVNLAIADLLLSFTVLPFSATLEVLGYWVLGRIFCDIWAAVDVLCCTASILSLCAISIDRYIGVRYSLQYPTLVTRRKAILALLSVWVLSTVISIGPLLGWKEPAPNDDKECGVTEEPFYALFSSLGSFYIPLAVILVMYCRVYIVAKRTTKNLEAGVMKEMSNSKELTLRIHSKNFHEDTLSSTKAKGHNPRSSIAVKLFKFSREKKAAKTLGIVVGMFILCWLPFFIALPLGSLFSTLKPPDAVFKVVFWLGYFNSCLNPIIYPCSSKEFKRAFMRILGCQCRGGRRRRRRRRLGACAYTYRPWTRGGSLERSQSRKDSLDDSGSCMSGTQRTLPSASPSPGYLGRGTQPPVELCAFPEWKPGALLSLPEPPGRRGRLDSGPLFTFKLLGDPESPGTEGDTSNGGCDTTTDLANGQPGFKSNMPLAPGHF
T3 sequence (P23944 whole entry): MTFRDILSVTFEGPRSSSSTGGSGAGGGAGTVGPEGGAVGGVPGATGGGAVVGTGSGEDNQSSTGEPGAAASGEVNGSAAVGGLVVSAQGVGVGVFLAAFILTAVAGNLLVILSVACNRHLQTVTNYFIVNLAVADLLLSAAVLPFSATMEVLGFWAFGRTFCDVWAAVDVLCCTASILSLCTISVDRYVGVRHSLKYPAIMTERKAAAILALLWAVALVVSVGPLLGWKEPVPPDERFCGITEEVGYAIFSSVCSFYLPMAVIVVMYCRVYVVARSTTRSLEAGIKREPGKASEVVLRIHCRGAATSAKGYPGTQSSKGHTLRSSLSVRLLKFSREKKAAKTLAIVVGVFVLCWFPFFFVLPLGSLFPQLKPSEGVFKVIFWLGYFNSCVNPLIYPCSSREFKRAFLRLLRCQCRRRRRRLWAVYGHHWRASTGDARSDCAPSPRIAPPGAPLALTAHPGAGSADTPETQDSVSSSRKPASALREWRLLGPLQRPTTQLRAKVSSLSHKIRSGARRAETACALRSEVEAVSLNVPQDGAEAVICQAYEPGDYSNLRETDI
T3 sequence (P43140 whole entry): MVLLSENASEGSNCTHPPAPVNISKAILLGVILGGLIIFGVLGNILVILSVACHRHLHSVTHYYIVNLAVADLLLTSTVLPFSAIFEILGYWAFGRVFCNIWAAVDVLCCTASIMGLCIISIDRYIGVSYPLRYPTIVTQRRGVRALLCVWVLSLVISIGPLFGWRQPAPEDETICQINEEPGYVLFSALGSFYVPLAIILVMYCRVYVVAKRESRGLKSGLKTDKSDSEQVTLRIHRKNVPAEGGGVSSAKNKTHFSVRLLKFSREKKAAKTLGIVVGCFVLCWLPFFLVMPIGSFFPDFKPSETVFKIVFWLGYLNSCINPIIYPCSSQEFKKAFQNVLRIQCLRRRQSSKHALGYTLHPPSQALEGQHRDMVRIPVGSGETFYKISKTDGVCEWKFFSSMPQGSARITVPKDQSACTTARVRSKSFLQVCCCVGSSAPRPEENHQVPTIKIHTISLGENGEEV
Outline: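 Vasa deferentia from Sprague-Dawley rats (180–250 g) mounted at 1 g resting tension in oxygenated Krebs at 31 °C. Methoxamine was the reference α1 agonist. Agonist concentration-effect curves were run without and with at least three antagonist concentrations after 10 min preincubation. Potency was taken from Schild analysis, mean of at least three preparations from separate animals.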

[8] = target: T3, Adrenergic receptor alpha-1; assay: Binding affinity against alpha-1 adrenergic receptor was determined by the displacement of [3H]prazosin from rat brain cortical membranes; value ranges from 6.06-7.06; type: cell membranes, Membrane
Outline: (§2)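 Rat cortex was homogenized in 50 mM Tris pH 7.7, washed twice by centrifugation at 48000g and resuspended in 150 volumes. […] Nonspecific binding was defined with 10 μM phentolamine. Bound label was counted on filters, in triplicate. IC50 by logit plot, converted to Ki by Cheng-Prusoff.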

[9] = target: T2, Adrenergic receptor alpha-2 (Rattus norvegicus); assay: The compound was evaluated for the alpha-2 adrenergic receptor antagonistic activity in rat vas deferens vs clonidin; l = compound contracted the tissue at 100nM, which is an alpha-1 agonist like response; type: functional, tissue-based; conditions: filed as agonist
[10] = target: T3, Adrenergic receptor alpha-1; assay: Binding affinity against alpha-1 adrenergic receptor was determined by the displacement of [3H]prazosin from rat brain cortical membranes; value ranges from 4.6-30.6; type: cell membranes, Membrane; outline: as §2
[11] = target: T1, Adrenergic receptor alpha-2; assay: The compound was evaluated for the alpha-2 adrenergic receptor agonistic activity in rat vas deferens; the effect was not yohimbine reversible.
[12] = target: T3, Adrenergic receptor alpha-1; assay: Binding affinity against alpha-1 adrenergic receptor was determined by the displacement of [3H]prazosin from rat brain cortical membranes; value ranges from 7.8-34.6; type: cell membranes, Membrane; outline: as §2

| SMILES | Ki [1] [nM] | pA2 [2] | ED50 (Mus musculus) [mg/kg] | also measured |
| --- | --- | --- | --- | --- |
| CCC[C@@]1(C2=NCCN2)Cc2ccccc2N1C | 260 | 6.6 | – | IC50 [3]: > 1000 nM |
| CN1c2ccccc2C[C@@]1(C)C1=NCCN1 | 3.4 | – | – | IC50 [3]: > 300 nM; pA2 [4]: 7.55 |
| C[C@@H]1Cc2ccccc2N(C)[C@@H]1C1=NCCN1 | 719 | 5.88 | – | – |
| CCN1c2ccccc2CC1C1=NCCN1 (stereo not given) | 0.91 | 8.91 | 2.6 | – |
| C[C@@H]1c2ccccc2N(C)[C@@H]1C1=NCCN1 | 6.9 | – | > 300 | IC50 [3]: 3.29 nM; pA2 [4]: < 6 |
| CCCCN1c2ccccc2CC1C1=NCCN1 (stereo not given) | 3.5 | – | 4 | pA2 [5]: 8.8 |
| CCCN1c2ccccc2CC1C1=NCCN1 (stereo not given) | 1.93 | 8.76 | 100 | – |
| CN1c2ccc(Cc3ccccc3)cc2CC1C1=NCCN1 (stereo not given) | 53.6 | 7.59 | > 100 | – |
| C=CC[C@@]1(C2=NCCN2)Cc2ccccc2N1C | 77 | – | – | IC50 [3]: > 1000 nM; pA2 [4]: 6.96 |
| c1ccc(CCN2c3ccccc3CC2C2=NCCN2)cc1 (stereo not given) | 6 | – | 6 | – |
| c1ccc(N2c3ccccc3CC2C2=NCCN2)cc1 (stereo not given) | 4.2 | – | – | pA2 [6]: Agonist |
| CN1c2ccc(Cl)cc2CC1C1=NCCN1 (stereo not given) | 1.9 | 8.56 | – | – |
| c1ccc2c(c1)CCC(C1=NCCN1)N2 (stereo not given) | 13.8 | 8.03 | – | – |
| C=CCN1c2ccccc2CC1C1=NCCN1 (stereo not given) | 0.47 | – | – | pA2 [7]: 8.02; Ki [8]: 6.56 nM; pA2 [5]: 9.07 |
| CN(CC1=NCCN1)c1ccccc1 | 3.9 | – | – | pA2 [9]: Agonist |
| c1ccc(CN2c3ccccc3CC2C2=NCCN2)cc1 (stereo not given) | 2.3 | 7.93 | 7 | – |
| c1ccc2c(c1)OCC(C1=NCCN1)O2 (stereo not given) [IDAZOXAN] | – | – | 1.6 | – |

| SMILES | Ki [1] [nM] | pA2 [2] | ED50 (Mus musculus) [mg/kg] | also measured |
| --- | --- | --- | --- | --- |
| CN1c2ccccc2CC1CC1=NCCN1 (stereo not given) | 355 | – | – | pA2 [5]: < 6 |
| c1ccc2c(c1)CCN2C1=NCCN1 | > 1000 | – | – | – |
| CN1c2ccccc2CCC1C1=NCCN1 (stereo not given) | 1.52 | 8.13 | – | – |
| CN1c2ccccc2CC1C1=NCCN1 (stereo not given) | 0.45 | 8.65 | 1.3 | pA2 [7]: 7.75; Ki [10]: 10.5 nM |
| COC[C@@]1(C2=NCCN2)Cc2ccccc2N1C | 38 | – | – | IC50 [11]: 131 nM |
| COC(=O)[C@@H]1[C@H]2C[C@H]3c4[nH]c5ccccc5c4CCN3C[C@@H]2CC[C@@H]1O [YOHIMBINE] | – | – | 0.6 | – |
| CN1c2c(Cl)cc(Cl)cc2CC1C1=NCCN1 (stereo not given) | 12.3 | 8 | – | – |
| CN1c2c(Cl)cccc2CC1C1=NCCN1 (stereo not given) | 0.72 | – | 0.1 | pA2 [4]: 8.8 |
| CCOCCN1c2ccccc2CC1C1=NCCN1 (stereo not given) | 26 | – | 20.5 | pA2 [5]: 7.81 |
| C[C@H]1c2ccccc2N(C)[C@@H]1C1=NCCN1 | 72.3 | 6.96 | – | IC50 [3]: > 1000 nM |
| C[C@@H]1Cc2ccccc2N[C@@H]1C1=NCCN1 | > 1000 | < 6 | – | IC50 [3]: > 1000 nM |
| CC(C)N(C[C@@]1(C2=NCCN2)Cc2ccccc2N1C)C(C)C | 25.1 | – | – | IC50 [3]: 94.8 nM |
| c1ccc2c(c1)CC(C1=NCCN1)N2 (stereo not given) | 2.11 | – | – | pA2 [5]: 8.16 |
| CN1c2ccc(F)cc2CC1C1=NCCN1 (stereo not given) | 0.91 | 8.45 | – | pA2 [7]: 8.03; Ki [12]: 16.4 nM |
| Cn1c(CC2=NCCN2)cc2ccccc21 | 46.7 | – | 100 | pA2 [5]: 7.48 |
| Cn1c(C2=NCCN2)cc2ccccc21 | > 1000 | – | – | pA2 [5]: > 6 |
